Laboratory results taken from ChEMBL document CHEMBL1255255, “Highly variable penicillin resistance determinants PBP 2x, PBP 2b, and PBP 1a in isolates of two Streptococcus pneumoniae clonal groups, Poland 23F-16 and Poland 6B-20” (2008).
Where a chain is given by its changes, count along the chain named. In brackets after ≈: the same amount, converted by molar mass. Activity calls are given as the source filed them. The rule behind the calls is not given here.

Assays:
[1] = target: T1, Penicillin-binding protein 1A (Streptococcus pneumoniae serotype 4 (strain ATCC BAA-334 / TIGR4)) (UniProt Q04707); assay: Binding affinity to PBP 1a in Streptococcus pneumoniae isolate k-637 at 1.1 ng/ml to 1.1 ug /ml
T1 sequence (whole entry): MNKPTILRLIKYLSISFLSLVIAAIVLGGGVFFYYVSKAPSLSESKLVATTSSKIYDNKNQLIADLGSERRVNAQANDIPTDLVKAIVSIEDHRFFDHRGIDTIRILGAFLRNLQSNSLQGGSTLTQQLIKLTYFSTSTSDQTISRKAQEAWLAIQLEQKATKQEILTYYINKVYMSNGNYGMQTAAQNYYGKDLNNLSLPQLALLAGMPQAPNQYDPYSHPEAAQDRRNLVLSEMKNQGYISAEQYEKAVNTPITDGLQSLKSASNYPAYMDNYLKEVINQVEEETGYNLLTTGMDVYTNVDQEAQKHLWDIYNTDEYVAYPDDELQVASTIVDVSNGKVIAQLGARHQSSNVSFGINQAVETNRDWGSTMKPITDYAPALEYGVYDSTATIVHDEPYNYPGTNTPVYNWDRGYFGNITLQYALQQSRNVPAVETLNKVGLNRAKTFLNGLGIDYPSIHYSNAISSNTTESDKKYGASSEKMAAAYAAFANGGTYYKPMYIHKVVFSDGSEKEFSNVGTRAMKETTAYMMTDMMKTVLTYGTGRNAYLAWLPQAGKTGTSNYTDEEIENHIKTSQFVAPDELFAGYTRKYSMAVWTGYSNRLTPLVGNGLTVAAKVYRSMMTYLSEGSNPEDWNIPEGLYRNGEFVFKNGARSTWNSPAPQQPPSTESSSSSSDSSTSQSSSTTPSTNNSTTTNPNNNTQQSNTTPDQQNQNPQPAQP
How it was run: (§1)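 Cells grown at 37°C without aeration in C medium with 0.2% yeast extract, monitored by nephelometry, harvested at 80 to 100 nephelometry units and resuspended in 20 mM sodium phosphate (pH 7.2) with 0.2% Triton X-100. Lysate aliquots labeled with decreasing Bocillin FL (1.1, 0.36, 0.11, 0.036 μg/ml, onward) for 30 min at 37°C. PBPs were resolved by SDS-PAGE (7.5% resolving gel) and read by fluorescence imaging.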

[2] = target: T2, Penicillin-binding protein 2X (Streptococcus pneumoniae R6) (UniProt P59676); assay: Binding affinity to PBP 2x in Streptococcus pneumoniae R6 at 1.1 ng/ml to 1.1 ug /ml; how it was run: as §1
T2 sequence (whole entry): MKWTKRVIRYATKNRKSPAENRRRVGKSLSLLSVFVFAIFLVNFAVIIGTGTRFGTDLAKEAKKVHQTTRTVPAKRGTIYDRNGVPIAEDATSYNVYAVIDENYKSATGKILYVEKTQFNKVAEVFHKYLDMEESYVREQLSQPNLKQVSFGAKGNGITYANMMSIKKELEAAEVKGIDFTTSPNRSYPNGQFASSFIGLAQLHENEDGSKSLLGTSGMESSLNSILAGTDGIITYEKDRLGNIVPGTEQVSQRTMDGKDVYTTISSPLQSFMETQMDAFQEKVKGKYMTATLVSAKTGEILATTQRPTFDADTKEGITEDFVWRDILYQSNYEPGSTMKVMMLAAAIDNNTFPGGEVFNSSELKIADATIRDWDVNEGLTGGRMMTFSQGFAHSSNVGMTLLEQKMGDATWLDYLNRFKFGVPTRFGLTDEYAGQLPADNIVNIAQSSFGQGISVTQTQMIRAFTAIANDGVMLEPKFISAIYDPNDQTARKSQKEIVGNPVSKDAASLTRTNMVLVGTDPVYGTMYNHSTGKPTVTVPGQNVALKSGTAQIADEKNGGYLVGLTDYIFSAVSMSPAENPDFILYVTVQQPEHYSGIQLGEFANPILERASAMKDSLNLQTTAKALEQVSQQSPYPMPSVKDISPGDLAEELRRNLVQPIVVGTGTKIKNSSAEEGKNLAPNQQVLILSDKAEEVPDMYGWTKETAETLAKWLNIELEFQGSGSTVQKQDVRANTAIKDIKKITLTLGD

[3] = target: T3, Penicillin-binding protein 2x (Streptococcus pneumoniae serotype 4 (strain ATCC BAA-334 / TIGR4)) (UniProt P14677); assay: Binding affinity to PBP 2x in Streptococcus pneumoniae isolate k-421 at 1.1 ng/ml to 1.1 ug /ml; how it was run: as §1
T3 sequence (whole entry): T2 sequence (whole entry) with M385T

[4] = target: T3, Penicillin-binding protein 2x (Streptococcus pneumoniae serotype 4 (strain ATCC BAA-334 / TIGR4)); assay: Binding affinity to PBP 2x in Streptococcus pneumoniae isolate 909 at 1.1 ng/ml to 1.1 ug /ml; how it was run: as §1
Streptococcus pneumoniae [5] = assay: Antimicrobial activity against Streptococcus pneumoniae isolate 909 obtained from bronchoalveolar lavage fluid of patient; assay type: functional; details: isolate 909, Lung
Streptococcus pneumoniae [6] = assay: Antimicrobial activity against Streptococcus pneumoniae isolate 2907 obtained from sinusitis of patient; assay type: functional
Streptococcus pneumoniae [7] = assay: Antimicrobial activity against Streptococcus pneumoniae isolate 4134 obtained from sputum of patient; assay type: functional
Streptococcus pneumoniae [8] = assay: Antimicrobial activity against Streptococcus pneumoniae ATCC BAA-343; assay type: functional
Streptococcus pneumoniae [9] = assay: Antimicrobial activity against Streptococcus pneumoniae isolate 40 obtained from blood of patient; assay type: functional
Streptococcus pneumoniae [10] = assay: Antimicrobial activity against Streptococcus pneumoniae isolate k-421 obtained from ear of patient; assay type: functional
Streptococcus pneumoniae [11] = assay: Antimicrobial activity against Streptococcus pneumoniae isolate 2904 obtained from blood of patient; assay type: functional
Streptococcus pneumoniae [12] = assay: Antimicrobial activity against Streptococcus pneumoniae isolate k-598 obtained from bronchoalveolar lavage fluid of patient; assay type: functional; details: Lung
Streptococcus pneumoniae [13] = assay: Antimicrobial activity against Streptococcus pneumoniae isolate k-637 obtained from CSF of patient; assay type: functional
Streptococcus pneumoniae [14] = assay: Antimicrobial activity against Streptococcus pneumoniae isolate 187 obtained from bronchoalveolar lavage fluid of patient; assay type: functional; details: isolate 187, Lung
Streptococcus pneumoniae [15] = assay: Antimicrobial activity against Streptococcus pneumoniae ATCC BAA-612; assay type: functional
Streptococcus pneumoniae [16] = assay: Antimicrobial activity against Streptococcus pneumoniae isolate k-585 obtained from bronchoalveolar lavage fluid of patient; assay type: functional; details: isolate k-585, Lung
Streptococcus pneumoniae [17] = assay: Antimicrobial activity against Streptococcus pneumoniae isolate 657 obtained from sputum of patient; assay type: functional

Compound	Activity [1]	Activity [2]	Activity [3]	Activity [4]	MIC (Streptococcus pneumoniae [5]) [mg/L]	MIC (Streptococcus pneumoniae [6]) [mg/L]	MIC (Streptococcus pneumoniae [7]) [mg/L]	MIC (Streptococcus pneumoniae [8]) [mg/L]	MIC (Streptococcus pneumoniae [9]) [mg/L]	MIC (Streptococcus pneumoniae [10]) [mg/L]	MIC (Streptococcus pneumoniae [11]) [mg/L]	MIC (Streptococcus pneumoniae [12]) [mg/L]	MIC (Streptococcus pneumoniae [13]) [mg/L]	MIC (Streptococcus pneumoniae [14]) [mg/L]	MIC (Streptococcus pneumoniae [15]) [mg/L]	MIC (Streptococcus pneumoniae [16]) [mg/L]	MIC (Streptococcus pneumoniae [17]) [mg/L]
Cc1cc(C)n2c1C=C1C=CC(CCC(=O)Nc3ccc(OCC(=O)N[C@@H]4C(=O)N5[C@@H]4SC(C)(C)[C@@H]5C(=O)O)cc3)=[N+]1[B-]2(F)F	Active	inactive	inactive	inactive	–	–	–	–	–	–	–	–	–	–	–	–	–
CC1(C)S[C@@H]2[C@H](NC(=O)[C@H](N)c3ccc(O)cc3)C(=O)N2[C@H]1C(=O)O [AMOXICILLIN]	–	–	–	–	8 (≈ 21.9 µM)	0.25 (≈ 0.684 µM)	1 (≈ 2.74 µM)	2 (≈ 5.47 µM)	8 (≈ 21.9 µM)	2 (≈ 5.47 µM)	2 (≈ 5.47 µM)	16 (≈ 43.8 µM)	2 (≈ 5.47 µM)	16 (≈ 43.8 µM)	0.12 (≈ 0.328 µM)	4 (≈ 10.9 µM)	0.06 (≈ 0.164 µM)
CO/N=C(\C(=O)N[C@@H]1C(=O)N2C(C(=O)[O-])=C(C[N+]3(C)CCCC3)CS[C@H]12)c1csc(N)n1 [CEFEPIME]	–	–	–	–	1 (≈ 2.08 µM)	0.25 (≈ 0.52 µM)	1 (≈ 2.08 µM)	4 (≈ 8.32 µM)	1 (≈ 2.08 µM)	1 (≈ 2.08 µM)	1 (≈ 2.08 µM)	8 (≈ 16.6 µM)	2 (≈ 4.16 µM)	2 (≈ 4.16 µM)	0.25 (≈ 0.52 µM)	1 (≈ 2.08 µM)	0.06 (≈ 0.125 µM)
CO/N=C(\C(=O)N[C@@H]1C(=O)N2C(C(=O)O)=C(COC(C)=O)CS[C@H]12)c1csc(N)n1 [CEFOTAXIME]	–	–	–	–	2 (≈ 4.39 µM)	0.25 (≈ 0.549 µM)	0.5 (≈ 1.1 µM)	4 (≈ 8.78 µM)	4 (≈ 8.78 µM)	2 (≈ 4.39 µM)	4 (≈ 8.78 µM)	16 (≈ 35.1 µM)	1 (≈ 2.2 µM)	8 (≈ 17.6 µM)	0.06 (≈ 0.132 µM)	1 (≈ 2.2 µM)	0.06 (≈ 0.132 µM)
CO/N=C(\C(=O)N[C@@H]1C(=O)N2C(C(=O)O)=C(CSc3nc(=O)c(O)nn3C)CS[C@H]12)c1csc(N)n1 [CEFTRIAXONE]	–	–	–	–	1 (≈ 1.8 µM)	0.25 (≈ 0.451 µM)	0.25 (≈ 0.451 µM)	4 (≈ 7.21 µM)	4 (≈ 7.21 µM)	1 (≈ 1.8 µM)	2 (≈ 3.61 µM)	4 (≈ 7.21 µM)	0.5 (≈ 0.902 µM)	4 (≈ 7.21 µM)	0.06 (≈ 0.108 µM)	0.25 (≈ 0.451 µM)	0.06 (≈ 0.108 µM)
CO/N=C(\C(=O)N[C@@H]1C(=O)N2C(C(=O)O)=C(COC(N)=O)CS[C@H]12)c1ccco1 [CEFUROXIME]	–	–	–	–	8 (≈ 18.9 µM)	0.25 (≈ 0.589 µM)	2 (≈ 4.71 µM)	8 (≈ 18.9 µM)	32 (≈ 75.4 µM)	2 (≈ 4.71 µM)	16 (≈ 37.7 µM)	> 32	4 (≈ 9.43 µM)	> 32	0.12 (≈ 0.283 µM)	2 (≈ 4.71 µM)	0.12 (≈ 0.283 µM)
C[C@@H](O)[C@H]1C(=O)N2C(C(=O)O)=C(S[C@@H]3CN[C@H](C(=O)N(C)C)C3)[C@H](C)[C@H]12 [MEROPENEM]	–	–	–	–	0.25 (≈ 0.652 µM)	0.12 (≈ 0.313 µM)	0.25 (≈ 0.652 µM)	0.5 (≈ 1.3 µM)	0.5 (≈ 1.3 µM)	0.25 (≈ 0.652 µM)	0.5 (≈ 1.3 µM)	0.5 (≈ 1.3 µM)	0.5 (≈ 1.3 µM)	0.5 (≈ 1.3 µM)	0.06 (≈ 0.156 µM)	0.25 (≈ 0.652 µM)	0.06 (≈ 0.156 µM)
CC1(C)S[C@@H]2[C@H](NC(=O)Cc3ccccc3)C(=O)N2[C@H]1C(=O)O [PENICILLIN G]	–	–	–	–	4 (≈ 12 µM)	0.5 (≈ 1.5 µM)	2 (≈ 5.98 µM)	8 (≈ 23.9 µM)	8 (≈ 23.9 µM)	2 (≈ 5.98 µM)	4 (≈ 12 µM)	8 (≈ 23.9 µM)	8 (≈ 23.9 µM)	8 (≈ 23.9 µM)	0.12 (≈ 0.359 µM)	4 (≈ 12 µM)	0.12 (≈ 0.359 µM)
